Experiments:
[1] = system: MC-38; experiment: Selectivity was evaluated against Murine tumor ZC38 colon adenocarcinoma cell lines- ZL1210 lymphocytic leukemia cell lines at a concentration of 0.24 ug/mL; type: functional, cell-based; details: Mus musculus
How it was run: (§1)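 Disk diffusion soft agar colony formation assay; sample applied to disk (15 μL); cytotoxicity read as zone units. Differential = zone difference between a solid tumor line (murine Colon38; human colon H116, lung H125) and leukemia (murine L1210, human CEM) or normal bone marrow CFU-GM (murine/human). Solid tumor selective if differential exceeds 250 units.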

[2] = system: HL-60; experiment: In vitro antitumor activity against leukemia HL-60(TB) tumor cell lines; type: functional, cell-based, Homo sapiens
[3] = system: MOLT-4; experiment: In vitro antitumor activity against leukemia MOLT-4 tumor cell lines; type: functional, cell-based, Homo sapiens
[4] = system: 786-0; experiment: In vitro antitumor activity against renal 786-0 tumor cell lines; type: functional, cell-based, Homo sapiens
[5] = organism: Homo sapiens; experiment: Concentration giving 500 zone units against H116 colon tumor cell lines; type: functional
How it was run: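 Disk diffusion soft agar colony formation assay on human H116 colon tumor cells. Each sample was applied to a disk as 15 µL, and activity was read as zone units. The value is the sample concentration that gave 500 zone units.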

[6] = organism: Homo sapiens; experiment: (§2) Activity relative to compound 3 (set to 1.0) was evaluated against H116 colon tumor cell lines; type: functional
How it was run: (§3)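 Disk diffusion soft agar colony formation assay on human H116 colon tumor cells, with 15 µL of sample applied to a disk and zone units read. Relative activity = (dilution required for 500 zone units × 100)/(mg/mL), normalised to a reference compound set at 1.0.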

[7] = system: NCI-H226; experiment: In vitro antitumor activity against NSCL NCI-H226 tumor cell lines; type: functional, cell-based, Homo sapiens
[8] = system: L1210; experiment: Selectivity was evaluated murine tumor against ZL1210 lymphocytic leukemia cell lines- ZCFU-GM normal bone marrow cell lines at a concentration of 0.24 ug/mL; type: functional, cell-based; details: Mus musculus; how it was run: as §1
[9] = system: A498; experiment: In vitro antitumor activity against renal A498 tumor cell lines; type: functional, cell-based, Homo sapiens
[10] = system: NCI-H522; experiment: In vitro antitumor activity against NSCL NCI-H522 tumor cell lines; type: functional, cell-based, Homo sapiens
[11] = system: HCT-116; experiment: In vitro antitumor activity against colon HCT116 tumor cell lines; type: functional, cell-based, Homo sapiens
[12] = system: HCT-15; experiment: In vitro antitumor activity against colon HCT-15 tumor cell lines; type: functional, cell-based, Homo sapiens
[13] = system: RXF 393; experiment: In vitro antitumor activity against renal RXF 393 tumor cell lines; type: functional, cell-based, Homo sapiens
[14] = system: A549; experiment: In vitro antitumor activity against NSCL A549/ATCC tumor cell lines; type: functional, cell-based, Homo sapiens
[15] = system: UACC-62; experiment: In vitro antitumor activity against melanoma UACC-62 tumor cell lines; type: functional, cell-based, Homo sapiens
[16] = system: COLO 205; experiment: In vitro antitumor activity against colon COLO 205 tumor cell lines; type: functional, cell-based, Homo sapiens
[17] = system: NCI-H125; experiment: Selectivity was evaluated against human ZH125 lung non small cell carcinoma cell lines-CEM lymphocytic leukemia cell lines at a concentration of 0.24 ug/mL; type: functional, cell-based; how it was run: as §1
[18] = system: MC-38; experiment: Selectivity was evaluated against murine tumor ZC38 colon adenocarcinoma cell lines- ZCFU-GM normal bone marrow cell lines at a concentration of 0.24 ug/mL; type: functional, cell-based; details: Mus musculus; how it was run: as §1
[19] = system: SK-MEL-2; experiment: In vitro antitumor activity against melanoma SK-MEL-2 tumor cell lines; type: functional, cell-based, Homo sapiens
[20] = system: MDA-MB-435; experiment: In vitro antitumor activity against breast MDA-MB-435 tumor cell lines; type: functional, cell-based, Homo sapiens
[21] = system: CCRF-CEM; experiment: In vitro antitumor activity against leukemia CCRF-CEM tumor cell lines; type: functional, cell-based, Homo sapiens
[22] = system: colon; experiment: Selectivity was evaluated against human ZH116 colon cell lines-CEM lymphocytic leukemia cell lines at a concentration of 0.24 ug/mL; type: functional, cell-based; how it was run: as §1
[23] = system: MCF7; experiment: In vitro antitumor activity against breast MCF-7 tumor cell lines; type: functional, cell-based, Homo sapiens
[24] = system: MDA-N; experiment: In vitro antitumor activity against breast MDA-N tumor cell lines; type: functional, cell-based, Homo sapiens
[25] = system: M14; experiment: In vitro antitumor activity against melanoma M14 tumor cell lines; type: functional, cell-based, Homo sapiens
[26] = as §2; type: functional, Homo sapiens; how it was run: as §3
[27] = system: MC-38; experiment: Selectivity was evaluated against murine tumor ZC38 colon adenocarcinoma cell lines- ZCFU-GM normal bone marrow cell lines at a concentration of 550 ug/mL; type: functional, Mus musculus
How it was run: (§4)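 Disk diffusion soft agar colony formation assay with zone units read for murine L1210, C38 and CFU-GM (bone marrow) cells and for human H116, H125 and CEM cells. Selectivity is the zone-unit difference between the paired cell lines. A solid tumor minus leukemia or normal difference above 250 units counts as solid tumor selective.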

[28] = system: NCI-H125; experiment: Selectivity was evaluated against human ZH125 lung non small cell carcinoma cell lines-CEM lymphocytic leukemia cell lines at a concentration of 550 ug/mL; type: functional; how it was run: as §4
[29] = Selectivity was evaluated against human ZH116 colon cell lines-CEM lymphocytic leukemia cell lines at a concentration of 550 ug/mL; type: functional; how it was run: as §4
[30] = system: L1210; experiment: Selectivity was evaluated murine tumor against ZL1210 lymphocytic leukemia cell lines- ZCFU-GM normal bone marrow cell lines at a concentration of 550 ug/mL; type: functional, Mus musculus; how it was run: as §4
[31] = system: MC-38; experiment: Selectivity was evaluated against Murine tumor ZC38 colon adenocarcinoma cell lines- ZL1210 lymphocytic leukemia cell lines at a concentration of 550 ug/mL; type: functional, Mus musculus; how it was run: as §4

CC(=O)OC[C@]12CCC(C)=C[C@H]1O[C@@H]1[C@H](O)[C@@H](OC(C)=O)[C@@]2(C)[C@]12CO2 [ANGUIDIN]
0.24 µg/mL: Concentration [5]
-150 zone unit: Selectivity [1]
-100 zone unit: Selectivity [22]
< 0.001 µM: IC50 ([2]; hl-60) | IC50 ([3]; molt-4) | IC50 [4] | IC50 ([7]; nci-h226) | IC50 ([9]; a498) | IC50 ([10]; nci-h522) | IC50 ([11]; hct-116) | IC50 ([12]; hct-15) | IC50 ([13]; rxf 393) | IC50 ([14]; a549) | IC50 ([15]; uacc-62) | IC50 ([16]; colo 205) | IC50 ([19]; sk-mel-2) | IC50 ([20]; mda-mb-435) | IC50 ([21]; ccrf-cem) | IC50 ([23]; mcf7) | IC50 ([24]; mda-n) | IC50 ([25]; m14)
150 zone unit: Selectivity [8]
0 zone unit: Selectivity [17] | Selectivity [18]
423: Relative activity [6]

C/C1=C\C(=O)OC[C@]23CC[C@](C)(O)[C@H]4C[C@@]5(O)[C@H](O[C@H]42)[C@H](O)[C@@H](OC(=O)/C=C\C=C\[C@@H]2O[C@H](C1)O[C@H]2C)[C@]35C [Miophytocen C]
-350 zone unit: Selectivity [31]
300 zone unit: Selectivity [30]
1: Relative activity [26]
-50 zone unit: Selectivity [27] | Selectivity [28] | Selectivity [29]
550 µg/mL: Concentration [5]
> 10 µM: IC50 ([2]; Homo sapiens, HL-60) | IC50 ([3]; Homo sapiens, MOLT-4) | IC50 ([4]; Homo sapiens) | IC50 ([7]; Homo sapiens, NCI-H226) | IC50 ([9]; Homo sapiens, A498) | IC50 ([10]; Homo sapiens, NCI-H522) | IC50 ([11]; Homo sapiens, HCT-116) | IC50 ([12]; Homo sapiens, HCT-15) | IC50 ([13]; Homo sapiens, RXF 393) | IC50 ([14]; Homo sapiens, A549) | IC50 ([15]; Homo sapiens, UACC-62) | IC50 ([16]; Homo sapiens, COLO 205) | IC50 ([19]; Homo sapiens, SK-MEL-2) | IC50 ([20]; Homo sapiens, MDA-MB-435) | IC50 ([21]; Homo sapiens, CCRF-CEM) | IC50 ([23]; Homo sapiens, MCF7) | IC50 ([24]; Homo sapiens, MDA-N) | IC50 ([25]; Homo sapiens, M14)
